Bioassay records deposited in PubChem BioAssay by Johns Hopkins Ion Channel Center.
A selection: hits, their analogues and other compounds. The true share with any hit is near 3.7%.
hERG rescue: compounds protecting human hERG from proarrhythmic drug block; CHO-hERG, FluxOR thallium flux, dofetilide IC70 present; activation (rescue from dofetilide block), less the hit threshold, % at 10 µM; Q12809; AID 1511; hit rate 0.51% among 310,000;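 active = activation above the mean of controls blocked by dofetilide plus 5 SD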;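 note: thallium influx through hERG after potassium depolarization seen as dye fluorescence rise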
KCNK9 block: human KCNK9 channel inhibition | AID 488922 | B-score at 10 µM | hit rate 1.2% among 310,000 | HEK293 KCNK9, FluxOR thallium flux fluorescence; hits give low values;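 active = ratio B-score over 3 SD below the library mean, with starting fluorescence within 5 SD of its mean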;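 note: negative B-score means less thallium flux so channel inhibition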
Kir21 block: inhibitors of mouse Kir2.1 inward-rectifier potassium channel; HEK293-Kir2.1, FluxOR thallium flux fluorescence; hits give low values; P35561; B-score at 10 µM; AID 1672; hit rate 0.85% among 310,000;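 active = fluorescence ratio B-score at or below minus 3 SD of library scores, with starting-brightness B-score within 2 SD, cut at about -4.2 in these data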;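 note: channel flux triggered by added potassium and thallium sulfate stimulus; B-score of peak minus minimum fluorescence over baseline after thallium stimulus; more negative B-score means stronger Kir2.1 block with less thallium influx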
KCNK3 block: human KCNK3 channel inhibition, primary screen; O14649; CHO-KCNK3 thallium flux, FluxOR fluorescence; hits give low values; B-score at 10 µM; hit rate 0.84% among 340,000;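 active = B-score under library mean minus 4 SD, starting fluorescence ratio at most library mean plus 5 SD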;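 note: more negative B-score means stronger inhibition of thallium flux through KCNK3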
KCNQ1 block: human KCNQ1 channel inhibition; P51787; CHO-K1 KCNQ1, FluxOR thallium flux fluorescence; hits give high values; B-score at 10 µM; hit rate 1.3% among 310,000;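 active = compounds whose thallium flux B-score, printed positive for inhibition, exceeds three library SD while starting fluorescence stays within three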;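 note: channel opened by potassium depolarization with thallium stimulus after 20 min compound exposure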
Target sequence (P51787 whole entry, looked up): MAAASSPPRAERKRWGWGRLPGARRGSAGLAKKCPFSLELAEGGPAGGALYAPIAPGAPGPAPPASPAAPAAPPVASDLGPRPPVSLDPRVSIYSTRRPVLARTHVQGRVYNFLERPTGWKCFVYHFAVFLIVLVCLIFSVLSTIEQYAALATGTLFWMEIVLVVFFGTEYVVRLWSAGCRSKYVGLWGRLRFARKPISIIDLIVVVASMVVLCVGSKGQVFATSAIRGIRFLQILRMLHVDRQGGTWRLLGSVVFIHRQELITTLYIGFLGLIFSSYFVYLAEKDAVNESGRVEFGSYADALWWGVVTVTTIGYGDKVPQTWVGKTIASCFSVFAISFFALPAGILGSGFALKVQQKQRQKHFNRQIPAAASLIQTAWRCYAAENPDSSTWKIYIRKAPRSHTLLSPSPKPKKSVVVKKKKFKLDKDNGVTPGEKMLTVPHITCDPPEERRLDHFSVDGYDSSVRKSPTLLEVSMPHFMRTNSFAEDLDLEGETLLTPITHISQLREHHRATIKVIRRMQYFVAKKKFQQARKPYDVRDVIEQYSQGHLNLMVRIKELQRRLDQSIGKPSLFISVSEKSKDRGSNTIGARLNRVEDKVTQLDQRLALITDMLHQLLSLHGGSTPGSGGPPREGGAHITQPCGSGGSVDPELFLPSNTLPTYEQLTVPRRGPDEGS
KCNQ1 act: human KCNQ1 channel potentiation or activation; CHO-K1 KCNQ1, thallium flux FluxOR fluorescence; hits give high values; hit rate 0.35% among 310,000; P51787; B-score at 10 µM;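 active = fluorescence ratio B-score, a plate-corrected score, at least three library SD, with initial intensity B-score within 5 SD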
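Assay system: CHO-K1 cells stably expressing KCNQ1. Medium: assay buffer for compound exposure, DMSO matched across wells. Timing: 37 °C overnight plating, 90-min dark dye load, 20-min compound pretreatment. Signal: kinetic FluxOR fluorescence, 10 s baseline plus 110 s post-stimulus.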
KCNK9 inh conf: confirmation of human KCNK9 potassium channel inhibitors; inhibition, % at 10 µM; hit rate 43% among 4,900; shares compounds with KCNK9 block; HEK293 KCNK9 cells, FluxOR thallium flux fluorescence;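 active = thallium signal inhibited by more than 5 SD of the compound-free buffer control wells, on both duplicate plates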
Kir21 sel: selectivity of KCNK9 modulators against mouse Kir2.1 | inhibition, % at 10 µM | shares compounds with KCNK9 block | Kir2.1 cells, FluxOR thallium flux fluorescence | hit rate 4% among 4,900;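 active = thallium signal drop more than 5 SD beyond the mean of the no-compound control wells, seen in both duplicate plates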;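 note: signal is fluorescence rise after thallium addition divided by baseline fluorescence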
KCNK9 uninduced: second check of KCNK9 modulator effects in non-induced HEK293 cells; FluxOR thallium flux; inhibition, % at 10 µM; shares compounds with KCNK9 block; hit rate 40% among 4,900;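 active = thallium signal drop beyond 5 SD of the untreated control mean, on both duplicate plates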
Of the large screens only hits and unclear results are named; the others gave an inactive call (follow-up assays come after a bar, where shown).

Cc1ccc(C2=NNC3(CCOC(C)(C)C3)S2)cc1 (stereo not given)	none
Cc1sc2nc(CSc3ccccc3)nc(N3CCOCC3)c2c1C	none | KCNK9 inh conf inactive | Kir21 sel inactive | KCNK9 uninduced 32%
CCOc1cccc(-c2c(C(=O)N/N=C/c3c(F)cccc3Cl)nnn2-c2nonc2N)c1	KCNK9 block -9.4 | KCNK9 inh conf inactive | Kir21 sel inactive | KCNK9 uninduced inactive
O=C(CC12CC3CC(CC(C3)C1)C2)NC(=S)NCc1ccco1	KCNQ1 block 6 | KCNK9 inh conf inactive | Kir21 sel inactive | KCNK9 uninduced inactive
CC1CCN(c2ccc(NC(=S)NC(=O)c3ccco3)cc2)CC1	none
COc1ccc(NC(=O)c2ccc(S(=O)(=O)C(F)F)cc2)c(OC)c1	none
COC(=O)/N=C(/Cc1ccc(OC)cc1)c1ccc(OC)cc1	none | KCNK9 inh conf inactive | Kir21 sel inactive | KCNK9 uninduced inactive
COc1cccc(CSc2nnc(C(F)(F)F)n2Cc2ccc(F)cc2)c1	none
Cc1nc(N)sc1C(=O)N1N=N1	none
Cc1c(C(=O)Nc2ccc(S(=O)(=O)N3CCOCC3)cc2)cccc1[N+](=O)[O-]	none
CCCCCCNC(=O)c1cccc(-c2ccc(C)c3ccccc23)n1	none | KCNK9 inh conf inactive | Kir21 sel inactive | KCNK9 uninduced inactive
CC1(C)c2ssc(=S)c2-c2ccccc2N1C(=O)CSC1=NCCS1	none
COc1ccc2c(c1)c(CCNNC(=O)C(C)(C)C)c(C)n2C(=O)c1ccc(Cl)cc1	none
COC(=O)c1cc(-c2ccc(S(=O)(=O)N3CCCC3)cc2)c(C(F)(F)F)s1	none
CCOc1ccc2nc(N3CCCCCC3)sc2c1	none
CCC(C)(C)C1CCC(NC(=O)c2ccc(S(=O)(=O)N3CCOCC3)cc2)CC1 (stereo not given)	none (no result: hERG rescue, KCNK9 block, Kir21 block, KCNQ1 block, KCNQ1 act)
Clc1ccc(OCCn2ccnc2)c(Cl)c1	none
O=C(C1CCN(S(=O)(=O)c2ccc(Br)s2)CC1)N1CCc2ccccc21	none | KCNK9 inh conf inactive | Kir21 sel inactive | KCNK9 uninduced inactive
Cc1ccc(-c2cc(C(=O)Nc3ccc(S(=O)(=O)Nc4onc(C)c4C)cc3)c3ccccc3n2)cc1	none | KCNK9 inh conf inactive | Kir21 sel inactive | KCNK9 uninduced inactive
CN(Cc1ccc(F)cc1)Cc1nc(CCc2ccccc2)no1	none | KCNK9 inh conf inactive | Kir21 sel inactive | KCNK9 uninduced inactive
O=C(c1cc(Cl)ccc1F)N1CCCC(Nc2ccc3c(c2)OCCO3)C1 (stereo not given)	none | KCNK9 inh conf inactive | Kir21 sel inactive | KCNK9 uninduced inactive
CN(C)c1nnnn1Cc1ccccc1	none
O=C(Nc1ccccn1)c1ccc(Cl)c(S(=O)(=O)N2CCCC2)c1	none
CCn1cnc2c1c(=O)n(Cc1nnc3n1-c1ccccc1SC3)c(=O)n2Cc1ccccc1	none | KCNK9 inh conf inactive | Kir21 sel inactive | KCNK9 uninduced inactive
O=S(=O)(Nc1nc2ccccc2nc1N1CCc2ccccc2C1)c1ccc(Cl)cc1	KCNK9 block -12 | KCNK9 inh conf 46% | Kir21 sel inactive | KCNK9 uninduced inactive
Cc1ccc(C(=O)OCC(=O)Nc2ccccc2)cc1S(=O)(=O)N1CCCCC1	none (no result: hERG rescue, KCNK9 block, Kir21 block, KCNQ1 block, KCNQ1 act)
C=CC[C@]12CC=CC(=O)[C@@]1(O)O[C@H](c1ccc(OC)c(OC)c1)[C@H]2C	none
Cc1cccc(-n2c(SCC(N)=O)nc3c(c2=O)C2(CCCC2)Cc2ccccc2-3)c1	KCNK9 block -9.04 | KCNK9 inh conf 53.0% | Kir21 sel inactive | KCNK9 uninduced 35.0%
